Measured values published in ChEMBL document CHEMBL1125138, “1,3-Dialkyl-3-acyltriazenes, a novel class of antineoplastic alkylating agents” (J Med Chem, 1990).

Key:
A498 = assay: Evaluated for the inhibitory concentration required to cause growth inhibition of A498Rem- renal cell line using the MTT Cytotoxicity Assay; format: functional, cell-based; settings: Homo sapiens
Outline: (§1)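 MTT microculture tetrazolium growth assay on human cell lines and normal fibroblasts. Cells seeded at 1000 cells/well, with compound added 24 h after plating. Cultures then incubated a further 6 days at 37 °C before MTT read-out of growth versus untreated cells.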

A-427 = assay: Evaluated for the inhibitory concentration required to cause growth inhibition of A427Mer- cell line of lung using the MTT Cytotoxicity Assay; format: functional, cell-based; settings: Homo sapiens; outline: as §1
A704 = assay: Evaluated for the inhibitory concentration required to cause growth inhibition of A704Rem- renal cell line using the MTT Cytotoxicity Assay; format: functional, cell-based; settings: Homo sapiens; outline: as §1
A673 = assay: Evaluated for the inhibitory concentration required to cause growth inhibition of A673Mer+ sarcoma cell line using the MTT Cytotoxicity Assay; format: functional, cell-based; settings: Homo sapiens; outline: as §1
CCD 19Lu = assay: Evaluated for the inhibitory concentration required to cause growth inhibition of CCD-19Lu fibroblasts cell line using the MTT Cytotoxicity Assay; format: functional, cell-based; settings: Homo sapiens; outline: as §1
DOD-1 = assay: Evaluated for the inhibitory concentration required to cause growth inhibition of DOD-1 breast cell line using the MTT Cytotoxicity Assay; format: functional, cell-based; settings: Homo sapiens; outline: as §1
NCI-H460 = assay: Evaluated for the inhibitory concentration required to cause growth inhibition of H460 cell line of lung using the Microculture Tetrazolium (MTT) Cytotoxicity Assay; format: functional, cell-based; settings: Homo sapiens; outline: as §1
NCI-H358 = assay: Evaluated for the inhibitory concentration required to cause growth inhibition of H358M cell line of lung using the Microculture Tetrazolium (MTT) Cytotoxicity Assay; format: functional, cell-based; settings: Homo sapiens; outline: as §1
NCI-H125 = assay: Evaluated for the inhibitory concentration required to cause growth inhibition of H125 cell line of lung using the Microculture Tetrazolium (MTT) Cytotoxicity Assay; format: functional, cell-based; settings: Homo sapiens; outline: as §1
NCI-H322M = assay: Evaluated for the inhibitory concentration required to cause growth inhibition of H322M cell line of lung using the Microculture Tetrazolium (MTT) Cytotoxicity Assay; format: functional, cell-based; settings: Homo sapiens; outline: as §1
NCI-H23 = assay: Evaluated for the inhibitory concentration required to cause growth inhibition of H23 cell line of lung using the Microculture Tetrazolium (MTT) Cytotoxicity Assay; format: functional, cell-based; settings: Homo sapiens; outline: as §1
LOX IMVI = assay: Evaluated for the inhibitory concentration required to cause growth inhibition of LOX melanoma cell line using the MTT Cytotoxicity Assay; format: functional, cell-based; settings: Homo sapiens; outline: as §1
MCF7 = assay: Evaluated for the inhibitory concentration required to cause growth inhibition of MCF-7 breast cell line using the MTT Cytotoxicity Assay; format: functional, cell-based; settings: Homo sapiens; outline: as §1
[1] = tested on: MAR BEL fibroblasts cell line; assay: Evaluated for the inhibitory concentration required to cause growth inhibition of MAR BEL fibroblasts cell line using the MTT Cytotoxicity Assay; format: functional, cell-based; settings: Homo sapiens; outline: as §1
NCI/ADR-RES = assay: Evaluated for the inhibitory concentration required to cause growth inhibition of MCF-7ADR breast cell line using the MTT Cytotoxicity Assay; format: functional, cell-based; settings: Homo sapiens; outline: as §1
Malme-3M = assay: Evaluated for the inhibitory concentration required to cause growth inhibition of MALME-3M melanoma cell line using the MTT Cytotoxicity Assay; format: functional, cell-based; settings: Homo sapiens; outline: as §1
OVCAR-4 = assay: Evaluated for the inhibitory concentration required to cause growth inhibition of OVCAR-4 ovarian cell line using the MTT Cytotoxicity Assay; format: functional, cell-based; settings: Homo sapiens; outline: as §1
OVCAR-3 = assay: Evaluated for the inhibitory concentration required to cause growth inhibition of OVCAR-3 ovarian cell line using the MTT Cytotoxicity Assay; format: functional, cell-based; settings: Homo sapiens; outline: as §1
HOS-TE85 = assay: Evaluated for the inhibitory concentration required to cause growth inhibition of TE85Mer+ sarcoma cell line using the MTT Cytotoxicity Assay; format: functional, cell-based; settings: Homo sapiens; outline: as §1
TE-671 = assay: Evaluated for the inhibitory concentration required to cause growth inhibition of TE-671 cell line of central nervous system (CNS)using the MTT Cytotoxicity Assay; format: functional, cell-based; settings: Homo sapiens; outline: as §1
WiDr = assay: Evaluated for the inhibitory concentration required to cause growth inhibition of WiDR colon cell line using the MTT Cytotoxicity Assay; format: functional, cell-based; settings: Homo sapiens
Outline: (§2)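 MTT cell-growth assay in human cell lines: cells harvested and seeded at 1000 cells/well in 96-well plates. Compound added after 24 h, then cultures incubated a further 6 days at 37 °C. Growth measured with and without agent.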

U-251 = assay: Evaluated for the inhibitory concentration required to cause growth inhibition of U251 cell line of central nervous system (CNS) using the MTT Cytotoxicity Assay; format: functional, cell-based; settings: Homo sapiens; outline: as §2
RPMI-7951 = assay: Evaluated for the inhibitory concentration required to cause growth inhibition of RPMI7951 melanoma cell line using the MTT Cytotoxicity Assay; format: functional, cell-based; settings: Homo sapiens; outline: as §1
SK-MEL-5 = assay: Evaluated for the inhibitory concentration required to cause growth inhibition of SK-MEL-5 melanoma cell line using the MTT Cytotoxicity Assay; format: functional, cell-based; settings: Homo sapiens; outline: as §1
A549 [2] = assay: Evaluated for the inhibitory concentration required to cause growth inhibition of A549Rem- cell line of lung using the MTT Cytotoxicity Assay; format: functional, cell-based; settings: Homo sapiens; outline: as §1
NCI-H522 (Homo sapiens) = assay: Evaluated for the inhibitory concentration required to cause growth inhibition of H522 cell line of lung using the Microculture Tetrazolium (MTT) Cytotoxicity Assay
A549 [3] = assay: Evaluated for the antineoplastic activity against A549 lung (nonsmall cell) tumor xenograft in nude mice after administering 3 injections (intra peritoneally) at a dose of 200 mg/kg; format: functional, Homo sapiens
Outline: (§3)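 Nude mice bearing human tumor xenografts; compound given intraperitoneally as three injections at 4-day intervals. Antitumor activity expressed as % T/C at each dose level. Performed under the NCI Developmental Therapeutics Program.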

A549 [4] = assay: Evaluated for the antineoplastic activity against A549 lung (nonsmall cell) tumor xenograft in nude mice after administering 3 injections (intra peritoneally) at a dose of 100 mg/kg; format: functional, Homo sapiens; outline: as §3
A 172 = assay: Evaluated for the inhibitory concentration required to cause growth inhibition of A172Mer- cell line of central nervous system (CNS) using the MTT Cytotoxicity Assay; format: functional, cell-based; settings: Homo sapiens; outline: as §1
[5] = Evaluated for the antineoplastic activity against LOX amelanotic melanoma tumor xenograft in nude mice after administering 3 injections (intra peritoneally) at a dose of 12.5 mg/kg; format: functional, Homo sapiens; outline: as §3
[6] = Evaluated for the antineoplastic activity against LOX amelanotic melanoma tumor xenograft in nude mice after administering 3 injections (intra peritoneally) at a dose of 25 mg/kg; format: functional, Homo sapiens; outline: as §3
[7] = Evaluated for the antineoplastic activity against LOX amelanotic melanoma tumor xenograft in nude mice after administering 3 injections (intra peritoneally) at a dose of 50 mg/kg; format: functional, Homo sapiens; outline: as §3
[8] = Evaluated for the antineoplastic activity against LX-1 lung (small cell) tumor xenograft in nude mice after administering 3 injections (intra peritoneally) at a dose of 100 mg/kg; format: functional, Homo sapiens; outline: as §3
[9] = Evaluated for the antineoplastic activity against LX-1 lung (small cell) tumor xenograft in nude mice after administering 3 injections (intra peritoneally) at a dose of 25 mg/kg; format: functional, Homo sapiens; outline: as §3
[10] = Evaluated for the antineoplastic activity against LX-1 lung (small cell) tumor xenograft in nude mice after administering 3 injections (intra peritoneally) at a dose of 50 mg/kg; format: functional, Homo sapiens; outline: as §3
[11] = Evaluated for the antineoplastic activity against LOX amelanotic melanoma tumor xenograft in nude mice after administering 3 injections (intra peritoneally) at a dose of 100 mg/kg; format: functional, Homo sapiens; outline: as §3
L1210 [12] = assay: Evaluated for the antineoplastic activity against L1210 leukemia tumor xenograft in nude mice after administering 5 injections (intra peritoneally) at a dose of 21.6 mg/kg; format: functional, Mus musculus
Outline: (§4)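 Mice bearing L1210 leukemia dosed intraperitoneally once daily for 5 successive days (five injections). Activity reported as % T/C at each dose. Performed under the NCI Developmental Therapeutics Program.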

[13] = Evaluated for the antineoplastic activity against M5 sarcoma tumor xenograft in nude mice after administering 4 injections (intra peritoneally) at a dose of 12.5 mg/kg; format: functional, Mus musculus
Outline: (§5)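 M5 sarcoma-bearing mice given four intraperitoneal injections at 4-day intervals. Activity reported as % T/C per dose. Performed under the NCI Developmental Therapeutics Program.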

[14] = Evaluated for the antineoplastic activity against M5 sarcoma tumor xenograft in nude mice after administering 4 injections (intra peritoneally) at a dose of 25 mg/kg; format: functional, Mus musculus; outline: as §5
[15] = Evaluated for the antineoplastic activity against M5 sarcoma tumor xenograft in nude mice after administering 4 injections (intra peritoneally) at a dose of 50 mg/kg; format: functional, Mus musculus; outline: as §5
L1210 [16] = assay: Evaluated for the antineoplastic activity against L1210 leukemia tumor xenograft in nude mice after administering 5 injections (intra peritoneally) at a dose of 36 mg/kg; format: functional, Mus musculus; outline: as §4
L1210 [17] = assay: Evaluated for the antineoplastic activity against L1210 leukemia tumor xenograft in nude mice after administering 5 injections (intra peritoneally) at a dose of 60 mg/kg; format: functional, Mus musculus; outline: as §4
MX1 [18] = assay: Evaluated for the antineoplastic activity against MX-1 mammary tumor xenograft in nude mice after administering 3 injections (intra peritoneally) at a dose of 150 mg/kg; format: functional, Homo sapiens; outline: as §3
MX1 [19] = assay: Evaluated for the antineoplastic activity against MX-1 mammary tumor xenograft in nude mice after administering 3 injections (intra peritoneally) at a dose of 300 mg/kg; format: functional, Homo sapiens; outline: as §3

C/N=N\N(C)C(C)=O
IC50 (A498): 48 µM | IC50 (A-427): 11 µM | IC50 (A704): 55 µM | IC50 (A673): 65 µM | IC50 (CCD 19Lu): 77 µM | IC50 (DOD-1): 60 µM | IC50 (NCI-H460): 75 µM | IC50 (NCI-H358): 100 µM | IC50 (NCI-H125): 53 µM | IC50 (NCI-H322M): 55 µM | IC50 (NCI-H23): 42 µM | IC50 (LOX IMVI): 30 µM | IC50 (MCF7): 37 µM | IC50 [1]: 80 µM | IC50 (NCI/ADR-RES): 40 µM | IC50 (Malme-3M): 25 µM | IC50 (OVCAR-4): 45 µM | IC50 (OVCAR-3): 55 µM | IC50 (HOS-TE85): 40 µM | IC50 (TE-671): 7 µM | IC50 (WiDr): 40 µM | IC50 (U-251): 42 µM | IC50 (RPMI-7951): 60 µM | IC50 (SK-MEL-5): 37 µM | IC50 (A549 [2]): 55 µM | IC50 (NCI-H522 (Homo sapiens)): 30 µM

C/N=N\N(C)C(=O)NC
T/C (A549 [3]): -27% | T/C (A549 [4]): 8% | IC50 (A498): 37 µM | IC50 (A-427): 9 µM | IC50 (A704): 55 µM | IC50 (A673): 50 µM | IC50 (A 172): 24 µM | IC50 (CCD 19Lu): 70 µM | IC50 (DOD-1): 38 µM | IC50 (NCI-H460): 70 µM | IC50 (NCI-H358): 75 µM | IC50 (NCI-H125): 50 µM | IC50 (NCI-H322M): 42 µM | IC50 (NCI-H23): 22 µM | T/C [5]: 131% | T/C [6]: 154% | T/C [7]: 188% | T/C [8]: -55% | T/C [9]: 6% | T/C [10]: -34% | IC50 (LOX IMVI): 19 µM | T/C [11]: 230% | IC50 (MCF7): 30 µM | IC50 [1]: 65 µM | T/C (L1210 [12]): 132% | T/C [13]: 136% | T/C [14]: 158% | T/C [15]: 177% | T/C (L1210 [16]): 146% | T/C (L1210 [17]): 186% | IC50 (NCI/ADR-RES): 35 µM | T/C (MX1 [18]): 15% | T/C (MX1 [19]): -13% | IC50 (Malme-3M): 22 µM | IC50 (OVCAR-4): 35 µM | IC50 (OVCAR-3): 40 µM | IC50 (HOS-TE85): 35 µM | IC50 (TE-671): 46 µM | IC50 (WiDr): 30 µM | IC50 (U-251): 33 µM | IC50 (RPMI-7951): 37 µM | IC50 (SK-MEL-5): 20 µM | IC50 (A549 [2]): 60 µM | IC50 (NCI-H522 (Homo sapiens)): 24 µM

O=NN(CCCl)C(=O)NCCCl [CARMUSTINE]
IC50 (A498): 110 µM | IC50 (A-427): 8 µM | IC50 (A704): 125 µM | IC50 (A 172): 18 µM | IC50 (CCD 19Lu): 300 µM | IC50 (DOD-1): 37 µM | IC50 (NCI-H460): 80 µM | IC50 (NCI-H358): 98 µM | IC50 (NCI-H125): 9 µM | IC50 (NCI-H322M): 60 µM | IC50 (NCI-H23): 5 µM | IC50 (LOX IMVI): 7 µM | IC50 (MCF7): 4.5 µM | IC50 (NCI/ADR-RES): 20 µM | IC50 (Malme-3M): 20 µM | IC50 (OVCAR-4): 18 µM | IC50 (OVCAR-3): 15 µM | IC50 (TE-671): 25 µM | IC50 (U-251): 15 µM | IC50 (SK-MEL-5): 27 µM | IC50 (A549 [2]): 90 µM | IC50 (NCI-H522 (Homo sapiens)): 20 µM
